Data: ChEMBL document CHEMBL2034980, “N⁴-Phenyl-substituted 2-acetylpyridine thiosemicarbazones: cytotoxicity against human tumor cells, structure-activity relationship studies and investigation on the mechanism of action” (Bioorg Med Chem, 2012)
The source made the active and inactive calls.

Tests used:
HeLa [1] = test: Induction of mitotic arrest in human HeLa cells assessed as reduction in cell density by immunofluorescence staining; assay type: functional, cell-based
Summary of the method: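 HeLa cells (8000/well), collagen-coated plates, dosed within 4-6 h of seeding in quadruplicate with 10 twofold dilutions or vehicle (DMSO 0.1% final); 18 h at 37 °C, 5% CO2. Formaldehyde fixation, Hoechst 33342 nuclear stain, anti-α-tubulin/anti-phosphohistone H3 immunostaining; automated high-content imaging. Cell density from nuclear counts; EC50 read from dose-response cell density curves.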

HeLa [2] = test: Induction of mitotic arrest in human HeLa cells assessed as nuclear condensation by Hoechst 33342 staining; assay type: functional; details: read-out: MEC
Summary of the method: (§1)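 HeLa cells (8000/well, collagen-coated plates) were dosed in quadruplicate within 4–6 h of seeding with 10 twofold dilutions or vehicle (0.1% DMSO) for 18 h at 37 °C. Cells were fixed, stained with Hoechst 33342 and immunostained for phosphohistone H3 (Ser10) and α-tubulin, then analysed by automated imaging. Positivity threshold: mean of 28 vehicle wells +1 SD. Values reported as MDEC and EC50.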

HeLa [3] = test: Induction of mitotic arrest in human HeLa cells assessed as reduction in tubulin intensity by Hoechst 33342 staining; assay type: functional; details: read-out: MEC; summary of the method: as §1
HeLa [4] = test: Induction of mitotic arrest in human HeLa cells assessed as mitotic index measuring phosphohistone H3-positive cells by Hoechst 33342 staining; assay type: functional; details: read-out: MEC; summary of the method: as §1
MCF7 [5] = test: Cytotoxicity against human MCF7 cells after 48 hrs by MTT assay; assay type: functional, cell-based; details: for IC50: MCF7, 48 h, read-out: IC50
Summary of the method: (§2)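 MTT assay. Cells were grown in DMEM with 10% FBS and penicillin/streptomycin at 37 °C under 5% CO2, seeded at 1–2×10^3 cells/well and treated 12 h later with 1×10^-12 to 1×10^-5 M ([…] from DMSO stock, final DMSO <0.5%) for 48 h. MTT was added at 0.5 mg mL⁻¹, formazan dissolved in DMSO and read at 570 nm. IC50 is the concentration giving 50% cytotoxicity. Quadruplicates, ≥3 independent experiments.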

[6] = (§3) Cytotoxicity against human U87 cells expressing wild-type p53 after 48 hrs by MTT assay; assay type: functional, cell-based, U-87MG ATCC; details: U-87 MG, read-out: IC50; summary of the method: as §2
U-87MG ATCC [7] = test: as §3; assay type: functional, cell-based; summary of the method: as §2
T98G [8] = test: Cytotoxicity against human T98G cells expressing mutant p53 after 48 hrs by MTT assay; assay type: functional, cell-based; details: for IC50: read-out: IC50; summary of the method: as §2
[9] = Haemolytic activity in human RBC after 1 hr by photometry; assay type: ADME, cell-based; details: Erythrocyte
Summary of the method: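 Human EDTA blood was spun at 700xg for 10 min and the erythrocytes washed three times in cold PBS pH 7.4, then resuspended in it. Cells were incubated with varying compound concentrations for 1 h at 37 °C with shaking. After centrifugation, released haemoglobin was read at 540 nm to give the IC50. Mean ± SD, n = 4.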

MCF7 [10] = test: Induction of apoptosis in human MCF7 cells assessed as irregularities in cellular shape at 1 uM after 48 hrs by DAPI staining; assay type: functional, cell-based
MCF7 [11] = test: Induction of apoptosis in human MCF7 cells assessed as cell shrinkage at 1 uM after 48 hrs by DAPI staining; assay type: functional, cell-based
MCF7 [12] = test: Induction of apoptosis in human MCF7 cells assessed as membrane blebbing at 1 uM after 48 hrs by DAPI staining; assay type: functional, cell-based
MCF7 [13] = test: Induction of apoptosis in human MCF7 cells assessed as chromatin condensation at 1 uM after 48 hrs by DAPI staining; assay type: functional, cell-based
Summary of the method: (§4)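 Cells were treated at 1 μM for 48 h, washed in PBS and fixed in 70% methanol for 30 min at room temperature. They were stained with 0.4 μg mL⁻¹ DAPI for 1 h in the dark, and nuclear condensation and fragmentation were scored by fluorescence microscopy (385–410 nm).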

MCF7 [14] = test: Induction of apoptosis in human MCF7 cells assessed as DNA fragmentation at 1 uM after 48 hrs by DAPI staining; assay type: functional, cell-based; summary of the method: as §4
T98G [15] = test: Induction of apoptosis in human T98G cells assessed as irregularities in cellular shape at 1 uM after 48 hrs by DAPI staining; assay type: functional, cell-based
T98G [16] = test: Induction of apoptosis in human T98G cells assessed as cell shrinkage at 1 uM after 48 hrs by DAPI staining; assay type: functional, cell-based
T98G [17] = test: Induction of apoptosis in human T98G cells assessed as membrane blebbing at 1 uM after 48 hrs […]; assay type: functional, cell-based
T98G [18] = test: Induction of apoptosis in human T98G cells assessed as chromatin condensation at 1 uM after 48 hrs by DAPI staining; assay type: functional, cell-based; summary of the method: as §4
T98G [19] = test: Induction of apoptosis in human T98G cells assessed as DNA fragmentation at 1 uM after 48 hrs by DAPI staining; assay type: functional, cell-based; summary of the method: as §4
U-87MG ATCC [20] = test: Induction of apoptosis in human U87 cells assessed as irregularities in cellular shape at 1 uM after 48 hrs by DAPI staining; assay type: functional, cell-based
U-87MG ATCC [21] = test: Induction of apoptosis in human U87 cells assessed as cell shrinkage at 1 uM after 48 hrs by DAPI staining; assay type: functional, cell-based
U-87MG ATCC [22] = test: Induction of apoptosis in human U87 cells assessed as membrane blebbing at 1 uM after 48 hrs by DAPI staining; assay type: functional, cell-based
U-87MG ATCC [23] = test: Induction of apoptosis in human U87 cells assessed as chromatin condensation at 1 uM after 48 hrs by DAPI staining; assay type: functional, cell-based; summary of the method: as §4
U-87MG ATCC [24] = test: Induction of apoptosis in human U87 cells assessed as DNA fragmentation at 1 uM after 48 hrs by DAPI staining; assay type: functional, cell-based; summary of the method: as §4
MCF7 [25] = test: Induction of apoptosis in human MCF7 cells assessed as appearance of autophagolysosomes at 1 uM after 48 hrs by acridine orange/ethidium bromide staining-based microscopy; assay type: functional, cell-based
Summary of the method: (§5)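 After 48 h at 1 μM, cells were incubated for 15 min in serum-free medium containing 1 μg mL⁻¹ acridine orange and 1 μg mL⁻¹ ethidium bromide. The medium was removed and cells imaged by inverted fluorescence microscopy (530–650 nm). Green/orange nuclear patterns and acidic cytoplasmic vacuoles were scored.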

T98G [26] = test: Induction of apoptosis in human T98G cells assessed as appearance of autophagolysosomes at 1 uM after 48 hrs by acridine orange/ethidium bromide staining-based microscopy; assay type: functional, cell-based; summary of the method: as §5
U-87MG ATCC [27] = test: Induction of apoptosis in human U87 cells assessed as appearance of autophagolysosomes at 1 uM after 48 hrs by acridine orange/ethidium bromide staining-based microscopy; assay type: functional, cell-based; summary of the method: as §5
MCF7 [28] = test: Induction of apoptosis in human MCF7 cells assessed as chromatin condensation at 1 uM after 48 hrs by acridine orange/ethidium bromide staining-based microscopy; assay type: functional, cell-based; summary of the method: as §5
T98G [29] = test: Induction of apoptosis in human T98G cells assessed as chromatin condensation at 1 uM after 48 hrs by acridine orange/ethidium bromide staining-based microscopy; assay type: functional, cell-based; summary of the method: as §5
U-87MG ATCC [30] = test: Induction of apoptosis in human U87 cells assessed as chromatin condensation at 1 uM after 48 hrs by acridine orange/ethidium bromide staining-based microscopy; assay type: functional, cell-based; summary of the method: as §5
Bos taurus [31] = organism: Bos taurus; test: Inhibition of bovine brain tubulin polymerization at 5 to 20 uM after 10 mins by spectrophotometry
Summary of the method: (§6)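 Bovine brain tubulin (10 μM; 1 mg mL⁻¹) in 0.8 M monosodium glutamate with 1% DMSO was pre-incubated with compound (four twofold dilutions) at 30 °C, then cooled to 0 °C for 10 min. GTP (0.4 mM) was added and the temperature raised to 37 °C while A350 was followed.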

Bos taurus [32] = organism: Bos taurus; test: Total inhibition of bovine brain tubulin polymerization at concentration close to compound solubility limit after 10 mins by spectrophotometry; summary of the method: as §6

Compound	Activity (MCF7 [5])	IC50 (MCF7 [5])	IC50 [6]	Activity (U-87MG ATCC [7])	Activity (T98G [8])	IC50 (T98G [8])	IC50 [9]	Activity (MCF7 [10])	Activity (MCF7 [11])	Activity (MCF7 [12])	Activity (MCF7 [13])	Activity (MCF7 [14])	Activity (T98G [15])	Activity (T98G [16])	Activity (T98G [17])	Activity (T98G [18])	Activity (T98G [19])	Activity (U-87MG ATCC [20])	Activity (U-87MG ATCC [21])	Activity (U-87MG ATCC [22])	other results
COc1cc2c(c(OC)c1OC)-c1ccc(OC)c(=O)cc1[C@@H](NC(C)=O)CC2 [COLCHICINE]	–	–	–	–	–	–	–	–	–	–	–	–	–	–	–	–	–	–	–	–	EC50 (HeLa [1]): 0.03 µM; minimal effective concentration (HeLa [2]): 0.01 µM; minimal effective concentration (HeLa [3]): 0.01 µM; minimal effective concentration (HeLa [4]): 0.02 µM
CC(=NNC(=S)Nc1ccc(Cl)cc1)c1ccccn1 (mixture of isomers)	Dose-dependent effect	8.5 nM	1.7 nM	Dose-dependent effect	Dose-dependent effect	5.9 nM	> 10 µM	Active	Active	Active	Active	Active	Active	Active	Active	Active	Active	Active	Active	Active	Activity (U-87MG ATCC [23]): Active; Activity (U-87MG ATCC [24]): Active; Activity (MCF7 [25]): Active; Activity (T98G [26]): Active; Activity (U-87MG ATCC [27]): Active; Activity (MCF7 [28]): Active; Activity (T98G [29]): Active; Activity (U-87MG ATCC [30]): Active; inhibition (Bos taurus [31]): Active; EC50 (HeLa [1]): 9.2 µM; minimal effective concentration (HeLa [2]): 5.8 µM; minimal effective concentration (HeLa [3]): 3.6 µM; minimal effective concentration (HeLa [4]): > 50 µM; inhibition (Bos taurus [32]): inactive
CC(=NNC(=S)Nc1cccc([N+](=O)[O-])c1)c1ccccn1 (mixture of isomers)	Dose-dependent effect	38 nM	69 nM	Dose-dependent effect	Dose-dependent effect	140 nM	> 10 µM	Active	Active	Active	Active	Active	Active	Active	Active	Active	Active	Active	Active	Active	Activity (U-87MG ATCC [23]): Active; Activity (U-87MG ATCC [24]): Active; Activity (MCF7 [25]): Active; Activity (T98G [26]): Active; Activity (U-87MG ATCC [27]): Active; Activity (MCF7 [28]): Active; Activity (T98G [29]): Active; Activity (U-87MG ATCC [30]): Active
CC(=NNC(=S)Nc1ccccc1I)c1ccccn1 (mixture of isomers)	Dose-dependent effect	4.1 nM	6.1 nM	Dose-dependent effect	Dose-dependent effect	8.1 nM	> 10 µM	Active	Active	Active	Active	Active	Active	Active	Active	Active	Active	Active	Active	Active	Activity (U-87MG ATCC [23]): Active; Activity (U-87MG ATCC [24]): Active; Activity (MCF7 [25]): Active; Activity (T98G [26]): Active; Activity (U-87MG ATCC [27]): Active; Activity (MCF7 [28]): Active; Activity (T98G [29]): Active; Activity (U-87MG ATCC [30]): Active
